Among the data in PubChem BioAssay are outcome and potentiation values, retold here.

Each structure is given as a SMILES string. Active and inactive are the calls of the source.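 Rule for the calls, unless noted: active = mean duplicate activation above the buffer control mean plus 5 SD of those controls; inactive = the rest.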

Experiment [1] can be described thus: nonspecific flux increase, KCNQ1-free cells – parental CHO cells, counter-screen for KCNQ1 potentiator project (AID 493006;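 active = duplicate-averaged activation above buffer control mean plus 5 SD of those controls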). To be noted: parental CHO-K1 cells, FluxOR thallium flux, at 10 µM; stronger effect = higher value. The essentials: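 Benchmarks – buffer and R-L3 controls · Assay system – untransfected host CHO-K1 cells with FluxOR thallium dye · Measure – fluorescence change ratio scaled 0% buffer, 100% R-L3 · Technique – kinetic thallium-flux fluorescence · Timing – overnight 37 °C plating, 90 min RT dye, 20 min compound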
On the technique in general: The purpose of a counterscreen is to sort out artefacts and off-target activity.

For experiment [2], the target named is Potassium voltage-gated channel subfamily KQT member 1 (Homo sapiens) (UniProt P51787). In words: enhancement of KCNQ1 channel thallium flux – FluxOR thallium flux, CHO cells, duplicates, confirmation (AID 493007;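 active = potentiation averaged over duplicate wells exceeding buffer-only control mean by more than 3 SD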;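 for outcome: cells depolarized by a potassium plus thallium sulfate stimulus after compound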). To be noted: KCNQ1 cell line, FluxOR thallium flux fluorescence, at 10 µM; stronger effect = higher value, % of reference activator effect, buffer zero. The essentials:
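Material: CHO cells stably expressing the KCNQ1 potassium channel / Times: dye 90 min then compound 20 min, both at room temperature / Detection: kinetic thallium influx fluorescence with FluxOR dye, 10 s baseline, 110 s post-stimulus / Benchmarks: buffer-only wells as 0% and R-L3 activator as 100% / Replicates: each compound tested in duplicate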

The target in experiment [3] is Potassium voltage-gated channel subfamily KQT member 2 (Rattus norvegicus) (UniProt O88943). In words: KCNQ2 thallium flux enhancement – KCNQ2-CHO-K1 cells, selectivity assay for KCNQ1 potentiator project (AID 493009;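 active = mean duplicate potentiation above the buffer control mean plus 5 SD of buffer wells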;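 note: assay conditions were tuned for KCNQ1 rather than KCNQ2 modulators; signal is max minus min fluorescence divided by baseline after thallium stimulus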). To be noted: FluxOR thallium flux fluorescence, at 10 µM; stronger effect = higher value, scaled: buffer 0, activator control 100.
Chain of Potassium voltage-gated channel subfamily KQT member 2 (Rattus norvegicus) (O88943 whole entry, looked up): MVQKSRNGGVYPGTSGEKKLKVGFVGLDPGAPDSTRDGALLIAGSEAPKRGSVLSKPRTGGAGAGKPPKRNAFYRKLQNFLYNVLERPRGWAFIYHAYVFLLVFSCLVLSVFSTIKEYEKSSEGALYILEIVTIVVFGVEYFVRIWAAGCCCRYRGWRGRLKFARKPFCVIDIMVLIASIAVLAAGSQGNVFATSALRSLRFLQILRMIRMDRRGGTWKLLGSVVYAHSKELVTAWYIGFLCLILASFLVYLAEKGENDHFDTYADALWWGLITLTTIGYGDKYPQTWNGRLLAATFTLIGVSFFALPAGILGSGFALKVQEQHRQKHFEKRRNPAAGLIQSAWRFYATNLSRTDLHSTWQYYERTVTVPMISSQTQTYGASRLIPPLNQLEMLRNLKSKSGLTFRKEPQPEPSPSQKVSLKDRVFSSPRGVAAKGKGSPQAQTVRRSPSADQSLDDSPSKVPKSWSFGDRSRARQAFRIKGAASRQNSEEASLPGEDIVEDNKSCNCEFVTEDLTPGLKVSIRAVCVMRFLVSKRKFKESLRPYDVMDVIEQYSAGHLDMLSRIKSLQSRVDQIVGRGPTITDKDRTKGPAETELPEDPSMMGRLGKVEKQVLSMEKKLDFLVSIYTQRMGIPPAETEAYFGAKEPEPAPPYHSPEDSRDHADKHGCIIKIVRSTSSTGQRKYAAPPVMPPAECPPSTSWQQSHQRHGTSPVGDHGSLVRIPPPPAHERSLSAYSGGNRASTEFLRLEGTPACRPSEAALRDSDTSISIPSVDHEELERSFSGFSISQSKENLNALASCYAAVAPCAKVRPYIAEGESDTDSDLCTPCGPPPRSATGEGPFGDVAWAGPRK
The target in experiment [4] is Potassium voltage-gated channel subfamily KQT member 1 (Homo sapiens) (UniProt P51787). In words: KCNQ1 activators by electrophysiology – IonWorks patch clamp, KCNQ1-CHO cells, orthogonal assay for KCNQ1 potentiator project, confirmation (AID 493184;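 active = current rise at least 3 SD above the untreated control mean in each of two repeat wells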). To be noted: automated patch clamp current, at 10 µM; stronger effect = higher value. The essentials: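 Probe or stimulus: depolarizing pulse to +40 mV from -90 mV; Material: CHO cells carrying KCNQ1; Compound: one dose, 10 µM final; Signal: automated voltage clamp, amphotericin B perforated patch; Read-out basis: percent current increase versus pre-compound level; Buffer or medium: pH 7.4 external bath; Replication: duplicates.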
Chain of Potassium voltage-gated channel subfamily KQT member 1 (Homo sapiens) (P51787 whole entry, looked up): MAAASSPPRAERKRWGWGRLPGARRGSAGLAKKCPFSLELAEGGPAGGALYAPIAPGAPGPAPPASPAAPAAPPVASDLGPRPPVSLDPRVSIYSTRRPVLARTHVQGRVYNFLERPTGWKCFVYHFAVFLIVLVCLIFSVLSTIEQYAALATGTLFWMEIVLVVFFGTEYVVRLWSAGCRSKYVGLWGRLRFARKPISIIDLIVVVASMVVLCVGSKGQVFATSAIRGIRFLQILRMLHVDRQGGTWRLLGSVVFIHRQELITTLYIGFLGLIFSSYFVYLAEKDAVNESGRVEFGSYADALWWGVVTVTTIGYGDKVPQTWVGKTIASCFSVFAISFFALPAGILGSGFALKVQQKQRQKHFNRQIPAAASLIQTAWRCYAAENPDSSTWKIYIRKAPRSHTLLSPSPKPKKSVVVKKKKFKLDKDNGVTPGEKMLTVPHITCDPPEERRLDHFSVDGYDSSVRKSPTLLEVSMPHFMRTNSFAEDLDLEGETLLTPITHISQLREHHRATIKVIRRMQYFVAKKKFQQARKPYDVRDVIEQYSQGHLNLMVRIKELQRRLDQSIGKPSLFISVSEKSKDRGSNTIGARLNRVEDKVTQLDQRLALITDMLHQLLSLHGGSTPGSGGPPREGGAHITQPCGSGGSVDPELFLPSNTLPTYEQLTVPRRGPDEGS

Experiment [5] addresses Potassium voltage-gated channel subfamily E member 1 (Homo sapiens) + Potassium voltage-gated channel subfamily KQT member 1 (Homo sapiens) (UniProt P15382+P51787). As to the kind of experiment: KCNQ1-E1 channel activation – thallium flux, CHO-K1 KCNQ1/E1 cells, selectivity assay for KCNQ1 potentiator project, confirmation (AID 493186). To be noted: FluxOR thallium flux, at 10 µM; stronger effect = higher value. In a few lines: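 system = KCNQ1/E1-expressing stable CHO-K1 cell line | doses = single compound concentration per well | times = dye 90 min, compound 20 min, room temperature | measured by = FluxOR Tl+ flux fluorescence, kinetic read | evaluation = fluorescence rise relative to baseline, as percent of R-L3 response above buffer | controls = buffer and R-L3 | replicates = duplicate wells per compound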

Chain of Potassium voltage-gated channel subfamily E member 1 (Homo sapiens) + Potassium voltage-gated channel subfamily KQT member 1 (Homo sapiens) (P51787 whole entry, looked up): as the sequence (P51787 whole entry, looked up) above

For the molecule `CCc1ccc(-c2ccc3nnc(SC)n3n2)cc1`, the outcome in experiment [1], in experiment [2], in experiment [3], in experiment [4] and in experiment [5] was inactive.
Take `S=C(NCCc1ccccc1)N1CCn2cccc2C1c1cccnc1` (stereo not given): the outcome in experiment [1], in experiment [3], in experiment [4] and in experiment [5] was inactive. The potentiation in experiment [2] is 18.5% (active).
Take `Cc1cc(/C=N/NC(=O)C(O)(c2ccccc2)c2ccccc2)c(C)n1-c1ccccc1`: the outcome in experiment [1], in experiment [2], in experiment [3], in experiment [4] and in experiment [5] was inactive.
Regarding `C=CCn1c(O)c(N=NC(=S)Nc2ccc(OC)cc2)c2ccccc21`, the result in experiment [1], in experiment [3], in experiment [4] and in experiment [5] was inactive. Further, the potentiation in experiment [2] is 33.5% (active).
On to `Cc1ccc(C)c(-n2c3nc(=O)n(C)c(=O)c-3cc3ccccc32)c1`, for which the outcome in experiment [1], in experiment [2], in experiment [3], in experiment [4] and in experiment [5] was inactive.
With `CC(Sc1nncs1)C(=O)NC1CCCCC1C` (stereo not given), the outcome in experiment [1], in experiment [2], in experiment [3], in experiment [4] and in experiment [5] was inactive.
Consider `Cc1cc(C)c2c(n1)nn1c(NCCCN(C)C)cc(C)nc21`, for which the result in experiment [1], in experiment [2], in experiment [3], in experiment [4] and in experiment [5] was inactive.
For the molecule `Cn1nnc(NC(=O)C(c2ccccc2)c2ccccc2)n1`, the result in experiment [1], in experiment [2], in experiment [3], in experiment [4] and in experiment [5] was inactive.
As for `Cc1ccc(C(=O)CC(=O)c2ccc(C)cc2O)cc1`, the result in experiment [1], in experiment [2], in experiment [3], in experiment [4] and in experiment [5] was inactive.
For the molecule `Cn1cnc([N+](=O)[O-])c1S(=O)(=O)c1cccc(Cl)c1`, the result in experiment [1], in experiment [2], in experiment [3], in experiment [4] and in experiment [5] was inactive.
For the molecule `S=c1[nH]nc(-c2ccco2)n1/N=C/c1cccc(Cl)c1Cl`, the outcome in experiment [1], in experiment [3], in experiment [4] and in experiment [5] was inactive. Also, in experiment [2], the potentiation is 23.5% (active).
`Cc1cccc(C)c1OCc1cc(C(=O)N(C)Cc2cc(C3CC3)n[nH]2)no1`: the result in experiment [1], in experiment [2], in experiment [3], in experiment [4] and in experiment [5] was inactive.
On to `O=C(Nc1nc(-c2cc(F)ccc2F)cs1)c1ccccn1`, for which the outcome in experiment [1], in experiment [2], in experiment [3], in experiment [4] and in experiment [5] was inactive.
In the case of `O=c1c2ccccc2oc2cc(NCCCN3CCOCC3)ccc12`, the outcome in experiment [1], in experiment [3], in experiment [4] and in experiment [5] was inactive. For the same molecule, the potentiation in experiment [2] was 29.5% (active).
Take `COc1cc(C(=O)Nc2ccc3c(c2)nc(C)n3C)cc(OC)c1OC`: the result in experiment [1], in experiment [2], in experiment [3], in experiment [4] and in experiment [5] was inactive.
As for `COc1cc(OC)c(-n2cc(-c3ccc(Cl)cc3)[nH]c2=O)cc1Cl`, the outcome in experiment [1], in experiment [2], in experiment [3], in experiment [4] and in experiment [5] was inactive.
On to `O=C(NC1(O)C(=O)c2ccccc2C1=O)c1ccc(C(F)(F)F)cc1`, for which the outcome in experiment [1], in experiment [2], in experiment [4] and in experiment [5] was inactive. For the same molecule, in experiment [3], the potentiation is 148% (active).
Take `COc1ccccc1OCCCc1c(C)n[nH]c1C`: the outcome in experiment [1], in experiment [2], in experiment [3], in experiment [4] and in experiment [5] was inactive.
As to `S=c1[nH]nc(COc2ccccc2)n1/N=C/c1ccc(Cl)cc1Cl`, the result in experiment [1], in experiment [2], in experiment [3], in experiment [4] and in experiment [5] was inactive.
In the case of `Cc1ccc(C(=O)NC(=S)NNC(=O)COc2ccc([N+](=O)[O-])cc2)cc1`, the outcome in experiment [1], in experiment [3], in experiment [4] and in experiment [5] was inactive. Further, the potentiation in experiment [2] was 19.5% (active).
Consider `O=C(O)/C=C/C(=O)c1ccc2c(c1)CCc1ccccc1-2`, for which the outcome in experiment [1], in experiment [2], in experiment [3], in experiment [4] and in experiment [5] was inactive.
Turning to `Cc1ccc(/C=N/NC(=O)c2cc(C3CC3)nc3ccccc23)o1`, the outcome in experiment [1], in experiment [3], in experiment [4] and in experiment [5] was inactive. In addition, the potentiation in experiment [2] was 29.5% (active).
As for `CC(=C/c1ccccc1)/C=N/n1c(-c2ccco2)n[nH]c1=S`, the outcome in experiment [1], in experiment [2], in experiment [3], in experiment [4] and in experiment [5] was inactive.
Turning to `Cn1cccc1/C=N/n1c(-c2ccc(Cl)cc2Cl)n[nH]c1=S`, the result in experiment [1], in experiment [2], in experiment [3], in experiment [4] and in experiment [5] was inactive.
Regarding `O=C(NC(=S)Nc1ccc2c(c1)OCCO2)c1cccc2ccccc12`, the result in experiment [1], in experiment [2], in experiment [3], in experiment [4] and in experiment [5] was inactive.
As to `COc1ccc(-n2ccnc(SCC(=O)NC3CCCC3)c2=O)cc1OC`, the outcome in experiment [1], in experiment [2], in experiment [3], in experiment [4] and in experiment [5] was inactive.
Regarding `COc1ccc(C(=O)NC(=S)N(C)C2CCCCC2)cc1Br`, the result in experiment [1], in experiment [2], in experiment [3], in experiment [4] and in experiment [5] was inactive.
On to `S=c1[nH]nc(C2CCCCC2)n1/N=C/c1cccc(Cl)c1Cl`, for which the result in experiment [1], in experiment [3], in experiment [4] and in experiment [5] was inactive. Besides, the potentiation in experiment [2] was 41% (active).
As to `O=c1c2cc(Cl)ccc2[nH]c(=S)n1Cc1cccs1`, the result in experiment [1], in experiment [2], in experiment [4] and in experiment [5] was inactive. The potentiation in experiment [3] was 142% (active).
As to `Cc1ccc(-c2noc(CNS(=O)(=O)c3ccccc3)n2)cc1`, the result in experiment [1], in experiment [2], in experiment [3], in experiment [4] and in experiment [5] was inactive.
`NNc1nc2c(F)cc(F)cc2s1`: the result in experiment [1], in experiment [2], in experiment [3], in experiment [4] and in experiment [5] was inactive.
